Activity calls are given as the source filed them. No cut-off for these calls is given here.
Experiments:
[1] = Plasma concentration in Wistar rat at 10 mg/kg, po after 1.7 hrs; assay type: ADME, organism-based; set-up: dose 10 mg/kg, route oral
Method in brief: (§1)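 Male Wistar rats given 10 mg/kg orally in 5% DMSO/succinylated gelatin. At selected times, anesthesia with thiobutobarbital 150 mg/kg ip, laparotomy and thoracic lymph duct catheter. Mesenteric lymph collected for at least 10 min, with a plasma sample at mid-collection. Methanol precipitation, then LC-MS-MS with internal standard.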

[2] = Cmax in Wistar rat at 10 mg/kg, po; assay type: ADME, organism-based; set-up: dose 10 mg/kg, route oral; conditions: in vivo
Method in brief: (§2)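 Male Wistar rats (~250 g), 10 mg/kg by gavage as a DMSO solution added to 7.5% succinylated gelatin in water (5% DMSO final). Sublingual blood under light isoflurane predose and at 0.5, 1, 2, 3, 4, 6, 8, 24 h into EDTA. Plasma LC-MS-MS after methanol precipitation. Noncompartmental parameters. Bioavailability referenced to 1 mg/kg iv.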

[3] = Lipophilicity, log D of the compound at pH 7.4; assay type: physicochemical; conditions: buffer
Rattus norvegicus [4] = test: Lymphopenic activity in Wistar rat assessed as reduction in blood lymphocyte count at 10 mg/kg, po after 24 hrs; assay type: functional
Method in brief: (§3)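 Normotensive male Wistar rats given 1–10 mg/kg by gavage in 5% DMSO/7.5% succinylated gelatin. Blood taken before and 3, 6 and 24 h after dosing, with later times for some compounds. Lymphocytes counted by hematology analyzer. % LC change calculated per animal relative to the predose value (=100%). Mean ± SEM.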

[5] = Drug uptake in Wistar rat mesenteric lymph at 10 mg/kg, po after 1.7 hrs; assay type: ADME, organism-based, Mesenteric lymph node; set-up: dose 10 mg/kg, route oral; conditions: read-out: Drug uptake; method in brief: as §1
[6] = Plasma concentration in Wistar rat at 10 mg/kg, po after 6 hrs; assay type: ADME, organism-based; set-up: dose 10 mg/kg, route oral
[7] = AUC (0 to 24 hrs) in Wistar rat at 10 mg/kg, po; assay type: ADME, organism-based; set-up: time < 24 hr, dose 10 mg/kg, route oral; conditions: plasma
Rattus norvegicus [8] = test: Clearance in Wistar rat at 1 mg/kg, iv; assay type: ADME, organism-based; set-up: dose 1 mg/kg, route intravenous; conditions: in vivo
Method in brief: (§4)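 Male Wistar rats (~250 g), jugular vein and carotid artery catheters implanted 2 days before dosing under isoflurane with buprenorphine analgesia. 1 mg/kg given as a 5 min jugular infusion in aqueous mixed micellar vehicle (phospholipids, bile acids). Serial EDTA blood sampling up to 24 h. Plasma analysed by LC-MS-MS after methanol precipitation. Noncompartmental analysis.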

[9] = molecular target: Sphingosine 1-phosphate receptor 1 (Homo sapiens, UniProt P21453); test: Agonist activity at human recombinant S1P1 receptor expressed in CHO cells assessed as membrane-bound 35S-GTPgammaS incubated 30 mins prior to substrate addition measured after 1 hr by topcount scintillation counting analysis; assay type: functional, cell-based
Plasma = test: AUC (0 to 24 hrs) in Wistar rat plasma at 10 mg/kg, po; assay type: ADME, organism-based; set-up: time < 24 hr, dose 10 mg/kg, route oral; conditions: in vivo
[10] = AUC (0 to 24 hrs) in Wistar rat mesenteric lymph at 10 mg/kg, po; assay type: ADME, organism-based, Mesenteric lymph node; set-up: time < 24 hr, dose 10 mg/kg, route oral; conditions: in vivo
[11] = Drug uptake in Wistar rat mesenteric lymph at 10 mg/kg, po after 6 hrs; assay type: ADME, organism-based, Mesenteric lymph node; set-up: dose 10 mg/kg, route oral; conditions: read-out: Drug uptake; method in brief: as §1
[12] = Oral bioavailability in Wistar rat at 10 mg/kg; assay type: ADME, organism-based; conditions: in vivo; method in brief: as §2
[13] = molecular target: Sphingosine 1-phosphate receptor 3 (Homo sapiens, UniProt Q99500); test: Agonist activity at human recombinant S1P3 receptor expressed in CHO cells assessed as membrane-bound 35S-GTPgammaS incubated 30 mins prior to substrate addition measured after 1 hr by topcount scintillation counting analysis; assay type: functional, cell-based
Rattus norvegicus [14] = test: Lymphopenic activity in Wistar rat assessed as reduction in blood lymphocyte count at 10 mg/kg, po after 72 hrs; assay type: functional; method in brief: as §3
[15] = Tmax in Wistar rat mesenteric lymph at 10 mg/kg, po; assay type: ADME, organism-based, Mesenteric lymph node; set-up: dose 10 mg/kg, route oral; method in brief: as §1
Rattus norvegicus [16] = test: Lymphopenic activity in Wistar rat assessed as reduction in blood lymphocyte count at 10 mg/kg, po after 144 hrs; assay type: functional; method in brief: as §3
[17] = Plasma concentration in Wistar rat at 10 mg/kg, po after 2.3 hrs; assay type: ADME, organism-based; set-up: dose 10 mg/kg, route oral; method in brief: as §1
[18] = Plasma concentration in Wistar rat at 10 mg/kg, po after 3 days; assay type: ADME, organism-based; set-up: dose 10 mg/kg, route oral
[19] = Tmax in Wistar rat plasma at 10 mg/kg, po; assay type: ADME, organism-based; set-up: dose 10 mg/kg, route oral; method in brief: as §1
[20] = Drug uptake in Wistar rat mesenteric lymph at 10 mg/kg, po after 24.8 hrs; assay type: ADME, organism-based, Mesenteric lymph node; set-up: dose 10 mg/kg, route oral; conditions: read-out: Drug uptake; method in brief: as §1
[21] = Plasma concentration in Wistar rat at 10 mg/kg, po after 24 hrs; assay type: ADME, organism-based; set-up: dose 10 mg/kg, route oral
[22] = Cmax in Wistar rat plasma at 10 mg/kg, po; assay type: ADME, organism-based; set-up: dose 10 mg/kg, route oral; method in brief: as §1
[23] = Tmax in Wistar rat at 10 mg/kg, po; assay type: ADME, organism-based; set-up: dose 10 mg/kg, route oral; conditions: in vivo; method in brief: as §2
[24] = Drug uptake in Wistar rat mesenteric lymph at 10 mg/kg, po after 3 hrs; assay type: ADME, organism-based, Mesenteric lymph node; set-up: dose 10 mg/kg, route oral; conditions: read-out: Drug uptake; method in brief: as §1
[25] = Volume of distribution at steady state in Wistar rat at 1 mg/kg, iv; assay type: ADME, organism-based; set-up: dose 1 mg/kg, route intravenous; conditions: in vivo, read-out: Vdss; method in brief: as §4
[26] = Drug uptake in Wistar rat mesenteric lymph at 10 mg/kg, po after 2.3 hrs; assay type: ADME, organism-based, Mesenteric lymph node; set-up: dose 10 mg/kg, route oral; conditions: read-out: Drug uptake; method in brief: as §1
[27] = Drug uptake in Wistar rat mesenteric lymph at 10 mg/kg, po after 1 hr; assay type: ADME, organism-based, Mesenteric lymph node; set-up: dose 10 mg/kg, route oral; conditions: read-out: Drug uptake; method in brief: as §1
[28] = Cmax in Wistar rat mesenteric lymph at 10 mg/kg, po; assay type: ADME, organism-based, Mesenteric lymph node; set-up: dose 10 mg/kg, route oral; method in brief: as §1
[29] = Half life in Wistar rat at 1 mg/kg, iv; assay type: ADME, organism-based; set-up: dose 1 mg/kg, route intravenous; conditions: in vivo; method in brief: as §4
[30] = Intrinsic clearance in Wistar rat hepatocytes assessed per 10^6 cells at 1 uM by LC-MS/MS analysis; assay type: ADME, cell-based, Hepatocyte; conditions: read-out: CLH
Method in brief: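 Male rat hepatocytes from two-step collagenase perfusion (viability ≥85%), plated at 5.0 × 10^5 viable cells/mL on collagen and preincubated ~3 h at 37 °C, 5% CO2. Compound at 1 µM final. Duplicate wells sampled at 0–24 h with methanol/0.3% SDS. LC-MS-MS (MRM). CLint from initial first-order disappearance rates.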

[31] = Plasma concentration in Wistar rat at 10 mg/kg, po after 6 days; assay type: ADME, organism-based; set-up: dose 10 mg/kg, route oral
[32] = Plasma concentration in Wistar rat at 10 mg/kg, po after 24.8 hrs; assay type: ADME, organism-based; set-up: dose 10 mg/kg, route oral; method in brief: as §1
[33] = Plasma concentration in Wistar rat at 10 mg/kg, po after 1 hr; assay type: ADME, organism-based; set-up: dose 10 mg/kg, route oral; method in brief: as §1
[34] = Plasma concentration in Wistar rat at 10 mg/kg, po after 3 hrs; assay type: ADME, organism-based; set-up: dose 10 mg/kg, route oral
Rattus norvegicus [35] = test: Lymphopenic activity in Wistar rat assessed as reduction in blood lymphocyte count at 10 mg/kg, po after 3 hrs; assay type: functional; method in brief: as §3
Rattus norvegicus [36] = test: Lymphopenic activity in Wistar rat assessed as reduction in blood lymphocyte count at 10 mg/kg, po after 6 hrs; assay type: functional; method in brief: as §3
[37] = Intrinsic clearance in Wistar rat liver microsomes at 1 uM by LC-MS/MS analysis; assay type: ADME; conditions: read-out: CLH
Method in brief: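 Pooled male Wistar rat liver microsomes at 0.5 mg/mL protein. Compound at 1 µM, 37 °C, DMSO ≤0.1%. Started with NADPH-regenerating system (NADP, glucose 6-phosphate, MgCl2, G6PDH, pH 7.4 phosphate). Quenched with ice-cold methanol at times up to 15 min, then LC-MS-MS.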

Rattus norvegicus [38] = test: Lymphopenic activity in Wistar rat assessed as reduction in blood lymphocyte count at 3 mg/kg, po after 3 hrs; assay type: functional; set-up: scale not given: the % may be the effect or the level left; method in brief: as §3
Rattus norvegicus [39] = test: Lymphopenic activity in Wistar rat assessed as reduction in blood lymphocyte count at 3 mg/kg, po after 24 hrs; assay type: functional; set-up: scale not given: the % may be the effect or the level left; method in brief: as §3
Rattus norvegicus [40] = test: Lymphopenic activity in Wistar rat assessed as reduction in blood lymphocyte count at 3 mg/kg, po after 6 hrs; assay type: functional; set-up: scale not given: the % may be the effect or the level left; method in brief: as §3

Sequence of Sphingosine 1-phosphate receptor 3 (Q99500 whole entry): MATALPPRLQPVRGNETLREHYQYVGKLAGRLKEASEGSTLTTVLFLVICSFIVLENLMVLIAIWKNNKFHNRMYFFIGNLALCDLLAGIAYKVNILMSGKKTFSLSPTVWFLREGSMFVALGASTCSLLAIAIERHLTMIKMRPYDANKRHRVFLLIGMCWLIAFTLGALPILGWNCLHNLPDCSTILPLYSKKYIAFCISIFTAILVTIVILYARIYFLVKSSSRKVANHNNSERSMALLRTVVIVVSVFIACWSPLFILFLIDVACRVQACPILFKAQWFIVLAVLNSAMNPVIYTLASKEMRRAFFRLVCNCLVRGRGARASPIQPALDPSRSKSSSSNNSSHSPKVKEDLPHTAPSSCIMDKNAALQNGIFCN
Sequence of Sphingosine 1-phosphate receptor 1 (P21453 whole entry): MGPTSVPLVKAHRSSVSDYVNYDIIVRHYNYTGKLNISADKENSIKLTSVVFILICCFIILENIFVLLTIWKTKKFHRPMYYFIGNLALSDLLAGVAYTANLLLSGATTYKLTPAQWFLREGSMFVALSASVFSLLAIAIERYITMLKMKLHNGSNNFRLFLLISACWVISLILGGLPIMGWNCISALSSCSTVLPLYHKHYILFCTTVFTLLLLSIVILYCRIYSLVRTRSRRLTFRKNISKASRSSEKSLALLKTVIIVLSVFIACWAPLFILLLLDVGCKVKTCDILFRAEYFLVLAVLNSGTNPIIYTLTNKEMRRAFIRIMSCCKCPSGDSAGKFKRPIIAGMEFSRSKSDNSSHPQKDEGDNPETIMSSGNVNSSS

CCc1cc(-c2noc(-c3sc(CC)c4c3CCC(C)(C)C4)n2)cc(C)c1OC[C@@H](O)CNC(=O)CO
concentration at 1.7 h [1]: 58.1 ng/mL
Cmax [2]: 1450 ng/mL
logD [3]: 4.3
Activity (Rattus norvegicus [4]): Active
concentration at 1.7 h [5]: 4340 ng/mL
concentration at 6 h [6]: 911 ng/mL
AUC(0-t) at 24 h [7]: 28100 ng·h/mL
clearance (Rattus norvegicus [8]): 2 mL/min/kg
EC50 [9]: 4.6 nM
AUC (Plasma): 1660 ng·h/mL
AUC [10]: 70500 ng·h/mL
concentration at 6 h [11]: 4590 ng/mL
bioavailability [12]: > 33%
EC50 [13]: 8.9 nM
Activity (Rattus norvegicus [14]): Active
Tmax [15]: 3 h
Activity (Rattus norvegicus [16]): Active
concentration at 2.3 h [17]: 123 ng/mL
concentration at 72 h [18]: 236 ng/mL
Tmax [19]: 6 h
concentration at 24.8 h [20]: 684 ng/mL
concentration at 24 h [21]: 530 ng/mL
Cmax [22]: 911 ng/mL
Tmax [23]: 6 h
concentration at 3 h [24]: 8090 ng/mL
Vd [25]: 3.5 L/kg
concentration at 2.3 h [26]: 4600 ng/mL
concentration at 1 h [27]: 5790 ng/mL
Cmax [28]: 8090 ng/mL
half-life [29]: 21 h
hepatocyte CLint at 1 µM [30]: 3.1 µL/min/1e6 cells
concentration at 144 h [31]: 66 ng/mL
concentration at 24.8 h [32]: 680 ng/mL
concentration at 1 h [33]: 44.4 ng/mL
concentration at 3 h [34]: 132 ng/mL

CCc1cc(CCC(=O)c2sc(CC)c3c2CCC(C)(C)C3)cc(C)c1OCC(O)CNC(=O)CO (racemic)
Cmax [2]: 141 ng/mL
concentration at 6 h [6]: 10 ng/mL
AUC(0-t) at 24 h [7]: 276 ng·h/mL
clearance (Rattus norvegicus [8]): 46 mL/min/kg
EC50 [9]: 0.6 nM
Activity (Rattus norvegicus [35]): Active
bioavailability [12]: 8%
EC50 [13]: 141 nM
Activity (Rattus norvegicus [36]): Active
microsomal CLint at 1 µM [37]: > 1250 µL/min/mg
concentration at 24 h [21]: < 1.5 ng/mL
Tmax [23]: 0.5 h
Vd [25]: 2.8 L/kg
half-life [29]: 1.7 h
hepatocyte CLint at 1 µM [30]: 107 µL/min/1e6 cells
concentration at 3 h [34]: 32 ng/mL

Cc1cc(-c2noc(-c3scc(CC(C)C)c3C)n2)cc(C)c1OCC(O)CNC(=O)CO (racemic)
% change in blood lymphocyte count from predose (Rattus norvegicus [4]): -80%
Activity (Rattus norvegicus [38]): -67%
EC50 [9]: 1.5 nM
Activity (Rattus norvegicus [35]): -72%
EC50 [13]: 528 nM
Activity (Rattus norvegicus [36]): -79%
Activity (Rattus norvegicus [39]): -27%
Activity (Rattus norvegicus [40]): -79%
